The values below come from ChEMBL document CHEMBL3244330, “Structure--activity relationships of n-substituted dopamine and 2-amino-6,7-dihydroxy-1,2,3,4-tetrahydronaphthalene analogues: behavioral effects in lesioned and reserpinized mice” (J Med Chem, 1979).

In experiment [1] the test system is Mus musculus. Put plainly: Postural effect on caudectomized Swiss albino mouse assessed as latency to onset time of asymmetric postural effect at 51.9 mg/kg, ip. It is filed as functional, organism-based. On the set-up: dose 51.9 mg/kg. The method, boiled down:
(§1)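 Male Swiss albino Hale-Stoner mice with right caudectomy by suction, used if responsive to apomorphine 4 weeks post-lesion. Compound in 0.9% saline given ip, maximum 0.348 mmol/kg. 18 mice per compound in random groups of six, retested after 5–6 day intervals. Onset latency and duration of asymmetric posture recorded; mean ± SE from six animals.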

The subject of experiment [2] is Mus musculus. Put plainly: Postural effect on caudectomized Swiss albino mouse assessed as latency to onset time of asymmetric postural effect at 85 mg/kg, ip. In kind it is functional, organism-based. On the set-up: dose 85 mg/kg. Summed up:
(§2)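 Male Swiss albino Hale-Stoner mice with a right caudectomy made by suction. A lesion was accepted if the mouse responded to apomorphine 4 weeks after surgery. Compounds were dissolved in 0.9% saline and injected ip at random into groups of six, with a maximum dose of 0.348 mmol/kg. 18 mice were used per compound, and mice were retested after 5–6 day intervals. Onset and duration of the asymmetric posture are reported as mean ± SE from six animals.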

In experiment [3] the test system is Mus musculus. The experiment can be described thus: Postural effect on caudectomized Swiss albino mouse assessed as latency to onset time of asymmetric postural effect at 26.3 mg/kg, ip. In kind it is functional, organism-based. On the set-up: dose 26.3 mg/kg. The method, boiled down: as §2
Experiment [4] has as its system Mus musculus. Put plainly: Postural effect on caudectomized Swiss albino mouse assessed as latency to onset time of asymmetric postural effect at 52.6 mg/kg, ip. In kind it is functional, organism-based. On the set-up: dose 52.6 mg/kg. The method, boiled down:
as §2

Experiment [5] relates to Mus musculus. Put plainly: Postural effect on caudectomized Swiss albino mouse assessed as latency to onset time of asymmetric postural effect at 78.9 mg/kg, ip. It is filed as functional. The following applies: route intraperitoneal. The method, boiled down: as §2
In experiment [6] the test system is Mus musculus. The experiment can be described thus: Postural effect on caudectomized Swiss albino mouse assessed as latency to onset time of asymmetric postural effect at 92 mg/kg, ip. In kind it is functional. The following applies: route intraperitoneal. The method, boiled down:
as §2

Experiment [7] deals with Mus musculus. Put plainly: Postural effect on caudectomized Swiss albino mouse assessed as latency to onset time of asymmetric postural effect at 105.1 mg/kg, ip. It is filed as functional. The following applies: route intraperitoneal. Summed up:
as §2

Experiment [8] has as its system Mus musculus. The experiment can be described thus: Postural effect on caudectomized Swiss albino mouse assessed as time duration of asymmetric posture at 78.9 mg/kg, ip. It is filed as functional. The conditions noted are these: route intraperitoneal. The method, boiled down:
(§3)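 Male Swiss albino Hale-Stoner mice given a right caudectomy by suction. The lesion counted as successful if the mice reacted to apomorphine 4 weeks later. Drug was given ip in 0.9% saline, up to 0.348 mmol/kg, to randomised groups of six, with 5-6 days before reuse. Onset and duration of asymmetric posture are reported as mean ± SE from six animals.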

Experiment [9] has as its system Mus musculus. Put plainly: Postural effect on caudectomized Swiss albino mouse assessed as time duration of asymmetric posture at 92 mg/kg, ip. It is filed as functional. The conditions noted are these: route intraperitoneal. The method, boiled down:
as §3

Experiment [10] concerns Mus musculus. The experiment can be described thus: Postural effect on caudectomized Swiss albino mouse assessed as time duration of asymmetric posture at 105.1 mg/kg, ip. In kind it is functional. The following applies: route intraperitoneal. The method, boiled down: as §2
For experiment [11], the system named is Mus musculus. Put plainly: Reversal of reserpine-induced catalepsy in Swiss albino (CD1) mouse at 0.348 mmol/kg, ip. It is filed as functional, organism-based.
Experiment [12] concerns Mus musculus. Put plainly: Postural effect on caudectomized Swiss albino mouse assessed as latency to onset time of asymmetric postural effect at 30.4 mg/kg, ip. The following applies: route intraperitoneal. In kind it is functional. Summed up: as §1
The test system of experiment [13] is Mus musculus. The experiment can be described thus: Postural effect on caudectomized Swiss albino mouse assessed as latency to onset time of asymmetric postural effect at 60.8 mg/kg, ip. In kind it is functional. The conditions noted are these: route intraperitoneal. Summed up: as §1
Experiment [14] has as its system Mus musculus. Put plainly: Postural effect on caudectomized Swiss albino mouse assessed as time duration of asymmetric posture at 30.4 mg/kg, ip. It is filed as functional. The following applies: route intraperitoneal. The method, boiled down:
as §1

In experiment [15] the test system is Mus musculus. Put plainly: Postural effect on caudectomized Swiss albino mouse assessed as time duration of asymmetric posture at 60.8 mg/kg, ip. In kind it is functional. The following applies: route intraperitoneal. Summed up: as §1
The subject of experiment [16] is Mus musculus. The experiment can be described thus: Reversal of reserpine-induced catalepsy in ip dosed Swiss albino (CD1) mouse. In kind it is functional. Summed up:
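Male Swiss albino CD1 mice, 5 weeks old, got reserpine 5 mg/kg ip, then α-MTM 250 mg/kg ip 17 h later, then the test drug ip 4 h after that. Catalepsy was scored by the rubber-stopper test (time to step off the stopper). At least four doses were used, with ≥8 mice per dose. ED50 was taken from a log-probit plot of percent responders against dose.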

Experiment [17] deals with Mus musculus. The experiment can be described thus: Postural effect on caudectomized Swiss albino mouse assessed as time duration of asymmetric posture at 22.6 mg/kg, ip. The following applies: route intraperitoneal. In kind it is functional. Summed up:
as §2

For experiment [18], the system named is Mus musculus. The experiment can be described thus: Postural effect on caudectomized Swiss albino mouse assessed as time duration of asymmetric posture at 45.2 mg/kg, ip. It is filed as functional. The conditions noted are these: route intraperitoneal. Summed up: as §2
The subject of experiment [19] is Mus musculus. Put plainly: Postural effect on caudectomized Swiss albino mouse assessed as time duration of asymmetric posture at 67.8 mg/kg, ip. It is filed as functional. The following applies: route intraperitoneal. Summed up:
as §3

The subject of experiment [20] is Mus musculus. Put plainly: Postural effect on caudectomized Swiss albino mouse assessed as latency to onset time of asymmetric postural effect at 22.6 mg/kg, ip. It is filed as functional. The conditions noted are these: route intraperitoneal. The method, boiled down:
as §2

The test system of experiment [21] is Mus musculus. The experiment can be described thus: Postural effect on caudectomized Swiss albino mouse assessed as latency to onset time of asymmetric postural effect at 45.2 mg/kg, ip. It is filed as functional. The following applies: route intraperitoneal. Summed up:
as §2

In experiment [22] the test system is Mus musculus. Put plainly: Postural effect on caudectomized Swiss albino mouse assessed as latency to onset time of asymmetric postural effect at 67.8 mg/kg, ip. It is filed as functional. The following applies: route intraperitoneal. Summed up:
as §2

In experiment [23] the test system is Mus musculus. The experiment can be described thus: Postural effect on caudectomized Swiss albino mouse assessed as latency to onset time of asymmetric postural effect at 90.8 mg/kg, ip. In kind it is functional, organism-based. On the set-up: dose 90.8 mg/kg. Summed up:
as §2

Experiment [24] relates to Mus musculus. Put plainly: Postural effect on caudectomized Swiss albino mouse assessed as latency to onset time of asymmetric postural effect at 91.2 mg/kg, ip. It is filed as functional, organism-based. On the set-up: dose 91.2 mg/kg. Summed up:
as §1

The subject of experiment [25] is Mus musculus. The experiment can be described thus: Postural effect on caudectomized Swiss albino mouse assessed as latency to onset time of asymmetric postural effect at 96 mg/kg, ip. In kind it is functional, organism-based. On the set-up: dose 96 mg/kg. Summed up:
as §2

The test system of experiment [26] is Mus musculus. The experiment can be described thus: Postural effect on caudectomized Swiss albino mouse assessed as latency to onset time of asymmetric postural effect at 102.2 mg/kg, ip. It is filed as functional, organism-based. On the set-up: dose 102.2 mg/kg. Summed up:
as §1

Experiment [27] concerns Mus musculus. Put plainly: Postural effect on caudectomized Swiss albino mouse assessed as latency to onset time of asymmetric postural effect at 32.3 mg/kg, ip. It is filed as functional. The conditions noted are these: route intraperitoneal. Summed up:
as §2

For experiment [28], the system named is Mus musculus. The experiment can be described thus: Postural effect on caudectomized Swiss albino mouse assessed as latency to onset time of asymmetric postural effect at 64.6 mg/kg, ip. In kind it is functional. The following applies: route intraperitoneal. Summed up: as §2
Experiment [29] deals with Mus musculus. The experiment can be described thus: Postural effect on caudectomized Swiss albino mouse assessed as latency to onset time of asymmetric postural effect at 96.9 mg/kg, ip. It is filed as functional. The following applies: route intraperitoneal. The method, boiled down: as §2
Experiment [30] relates to Mus musculus. Put plainly: Postural effect on caudectomized Swiss albino mouse assessed as time duration of asymmetric posture at 32.3 mg/kg, ip. In kind it is functional. The conditions noted are these: route intraperitoneal. Summed up:
as §2

Experiment [31] deals with Mus musculus. The experiment can be described thus: Postural effect on caudectomized Swiss albino mouse assessed as time duration of asymmetric posture at 64.6 mg/kg, ip. In kind it is functional. The following applies: route intraperitoneal. Summed up: as §3
The subject of experiment [32] is Mus musculus. Put plainly: Postural effect on caudectomized Swiss albino mouse assessed as time duration of asymmetric posture at 96.9 mg/kg, ip. In kind it is functional. The following applies: route intraperitoneal. The method, boiled down:
as §3

Calls of active or inactive are those of the source. The rule behind the calls is not given here.

The term ED50 denotes the dose at which the effect has come halfway, by size or by number of responders.

As for `Oc1ccc(CCN(CCc2ccccc2)CCc2ccccc2)cc1O`, in the experiment on Mus musculus [1], the outcome was inactive.

Regarding `CNCCc1ccc(O)c(O)c1`, the result with Mus musculus [2] was inactive.

As for `CCC(C)N(CCc1ccc(O)c(O)c1)C(C)CC.Cl` (centres undefined), the outcome with Mus musculus [3], with Mus musculus [4] and in the experiment on Mus musculus [11] was inactive. The Time in the experiment with Mus musculus [5] was determined as 1.8 min; in the experiment with Mus musculus [6], 5.2 min; in the experiment on Mus musculus [7], 5 min; in the experiment on Mus musculus [8], 7 min; in the experiment on Mus musculus [9] it was 7 min; with Mus musculus [10], 10.8 min.

Regarding `CCCN(CCCc1ccccc1)CCc1ccc(O)c(O)c1.Cl`, the Time with Mus musculus [12] came to 7.6 min; in the experiment with Mus musculus [13], 5.8 min; with Mus musculus [14], 6.4 min; in the experiment on Mus musculus [15], 18.2 min. In the experiment with Mus musculus [16], the ED50 was 9 mg/kg.

For the molecule `CCCCN(C)CCc1ccc(O)c(O)c1.Cl`, the Time with Mus musculus [17] turned out to be 3.7 min; in the experiment with Mus musculus [18] it was 2.3 min; in the experiment with Mus musculus [19], 2.2 min; with Mus musculus [20], 0.4 min; in the experiment on Mus musculus [21], 1.3 min; with Mus musculus [22], 3.1 min. In addition, the median effective dose (ED50) in the experiment on Mus musculus [16] was 61 mg/kg.

For the molecule `CCCCCNCCc1ccc(O)c(O)c1`, the result with Mus musculus [23] was inactive.

With `CCCCN(CCc1ccccc1)CCc1ccc(O)c(O)c1`, the outcome with Mus musculus [24] was inactive.

Regarding `CN(C)CCc1ccc(O)c(O)c1`, the result in the experiment on Mus musculus [25] was inactive.

Turning to `Oc1ccc(CCNCCc2ccccc2)cc1O`, the result with Mus musculus [26] was inactive.

Take `Br.CCCCN(CCCC)C1CCc2cc(O)c(O)cc2C1` (centres undefined): the Time is 1 min in the experiment with Mus musculus [27]; 5.3 min with Mus musculus [28]; 4.1 min with Mus musculus [29]; 1.6 min with Mus musculus [30]; 8.8 min in the experiment with Mus musculus [31]; 13.7 min in the experiment with Mus musculus [32]. In addition, the ED50 in the experiment on Mus musculus [16] was found to be 44 mg/kg.
